Results reported in the EternaBench riboswitch data.

System: MS2 coat protein
Assay: apparent Kd, MS2 coat protein; higher = weaker binding; RNA-MaP array; FMN 200 µM where present
Procedure, shortened: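 Stalled E. coli RNA polymerase transcribed the designs on Illumina sequencing-chip clusters. SNAP-549-labelled MS2 coat protein was titrated from 0.7 or 1.5 nM, doubling to 3 µM, without and then with constant ligand, in 100 mM Tris-HCl pH 7.5, 80 mM KCl, 4 mM MgCl2, BSA, DTT, yeast tRNA and Tween-20. Per-cluster binding curves were fitted to green signal normalised to red-channel RNA signal and control-cluster median Fmax. The apparent Kd is the median of the filtered fits.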

[1] = designed as: OFF switch for flavin mononucleotide, no ligand
[2] = ligand present: flavin mononucleotide, designed as: OFF switch for flavin mononucleotide
[3] = designed as: ON switch for flavin mononucleotide, no ligand
[4] = ligand present: flavin mononucleotide, designed as: ON switch for flavin mononucleotide

Sequence	apparent Kd [1]	apparent Kd [2]	apparent Kd [3]	apparent Kd [4]
UUGUGCUGAGAGAAGGUUCAAACUACAUAUUGCGCACAUGAGGAUCACCCAUGUUGGUGAAUAAGAAAGGAUAUUUUACUGUAU	244 nM	184 nM	–	–
CAGCGAAAGCUGAAUCUGUAGAGAGAGGAUAUACGAGGCGAAAUCCAUACAUGAGGAUCACCCAUGUAGAAGGCUCUCUACAGU	155 nM	363 nM	–	–
ACUUUAUUUGAGAAGGUGAAGUGGAAACAUGAGGAUCACCCAUGUAAUAGGAAGCCUAUUUUUAUCAAGGAUAUCAAAUAAAGA	–	–	7.89 nM	7.86 nM
CAGUCUACAGGAUAUACAUGAGGAUCACCCAUGUGUAUCAACCUUCUGUAAUCCUCAUGUAGAAGGGUAGACUG	16.3 nM	13.7 nM	–	–
UGCAGACAUGAGGAUCACCCAUGUCAGGAUAUUGGACUAUGCAAUGUAUUGUUAGUACCAAGAAGGGACCCGUC	31.8 nM	27.2 nM	–	–
UGCGUACAAGCAAACAUGAGGAUCACCCAUGUGGUCUCAUGCGAGGAUAUCGGGAAGGAGGAUUCCGAGAAGGUGCGGUGAGCC	–	–	116 nM	27.9 nM
AUUUUUUGUCAUGUACAUGAGGAACAUGAGGAUCACCCAUGUAGAAGGAAUUUUUUUAAGUUUAGUUAGGAUAUACAUAUAUUU	53.9 nM	30 nM	–	–
UGCCAAGCAGGAUAUGCACGUAAUAACAUGAGGAUCACCCAUGUGACCGAUUUAUAUUCUGCAGAAGGGCUUGGUU	138 nM	242 nM	–	–
UCACGGUAUGUAGGAUAUGCAUAGCAUUGCUAUGCAGAAGGACAUGAGGAUCACCCAUGUAUGUAUUCCAUACUAAUCCCGUGU	6.15 nM	6.09 nM	–	–
AUUAAUUAAUUAAUACAUGAGGAUCACCCAUGUAAUAAGAUCUAGGAUAUCAGCUCGAUUAGAGCUGAGAAGGAGAUCACAUGU	–	–	46.8 nM	39.5 nM
CUCAGCUCGUCAGGAUAUACGUCACUGCUUCGGCAGUGUGGUAAGAUCACAUGAGGAUCACCCAUGUAGAAGGGACGAGCUGAC	12.7 nM	316 nM	–	–
CUGGUUGUCGUAGGAUAUGUAGGAUAUUCCUACAUGAGGAUCACCCAUGUUCGCAUGGAAGAAGGACAGAAGGACGAUGACCAA	–	–	1160 nM	8.77 nM
UUGAUAUUGUAAGGAUAUACUCUGUGAUGAAGAGUAGAAGGUACUUACAUGAGGAUCACCCAUGUUUAACGAGAUACUAAUCGU	–	–	48.9 nM	20 nM
UCGAACUUUCAUGAAAUUCGCACAUGAGGAUCACCCAUGUACGAGGAUAUGUACUUAAACGGCUAACAGAAGGCGUACUGGGCA	105 nM	71.8 nM	–	–
GGAUGACAAAGUCAUCCUAUUCGAACAUGAGGAUCACCCAUGUAGGAUAUGCAACUCAAAGAGUUGCAGAAGGACAUGUGCCUU	30.9 nM	153 nM	–	–
AUCGUGCAGCUUUGCUGUACGCGUACAUGAGGAUCACCCAUGUAGGAUAUGGUAGGCAAAGCUUACUAGAAGGAUAUAGUGAUC	61.9 nM	54 nM	–	–
UUAUAAAAGCAGAAGGGCCGAUUAAGGAUCCGCAUGGCGCUGGACAUGAGGAUCACCCAUGUAAGGCAGGAUAUGCAAAAUAAG	458 nM	24.8 nM	–	–
GUUGCUUUCCGAGGAUAUUCUGGGCGUGGUUAUACAUGAGGAUCACCCAUGUGGCGGUUGCCUAGGGAGAAGGCGGGCUGCUUC	–	–	20.3 nM	17.9 nM
UUACAGGUUUAAGGCGUUCCCAGACAUGAGGAUCACCCAUGUAGAAGGACCGUAAGAAAUUUUCGGUAGGAUAUACAUUAAGGG	28.6 nM	29.2 nM	–	–
AAAGGACGAUUAGGAUAUUCGGUUCAAGGUAAAGAAGAAGGAAUCGUUCCAUACUUAACAUGAGGAUCACCCAUGUGGGUCUAG	34.9 nM	29.5 nM	–	–
AGGUGAGCCGUCAGGAUAUGCGUUCCGUAGGGUCAGCAGAAGGGACAUGAGGAUCACCCAUGUUUCGCACGUGG	34.2 nM	71.1 nM	–	–
UCAGGCUUCGAGAAGGACAUGAGGAUCACCCAUGUUAGUUUGAAGCAGCCGUGAGGCUGCAUCAUGUAGGAUAUCGGAGUCUGC	6.47 nM	11.7 nM	–	–
CCGCAAAUGGAGGAUAUCGUAUCGGAUACGAUACGAGAAGGCUAAACAUGAGGAUCACCCAUGUGUCCUAGCGG	14 nM	15.5 nM	–	–
